Activity calls are given as the source filed them.
How the values were obtained:
Rattus norvegicus [1] = assay: Antiinflammatory activity against Freund's adjuvant-induced arthritis in Wistar rat assessed as reduction in joint width at 50 mg/kg, po; format: functional, organism-based; parameters: dose 50 mg/kg
How it was run: (§1)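 Arthritis induced by Freund's adjuvant injected into right paw; after 3 days paw height, paw width and joint width re-measured (day 0) and rats randomised. Dosed once daily for 3 further days (days 1–3), orally at 10 ml/kg or ip at 2 ml/kg, in vehicle 10% DMSO/10% Tween 80/80% water. Measurements taken at baseline, day 0 and days 1–4, compared with vehicle group.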

Rattus norvegicus [2] = assay: Toxicity in arthritic Wistar rat assessed as gastric ulcerogenic response at 100 mg/kg, po; format: organism-based, Stomach; parameters: dose 100 mg/kg, route oral; conditions: in vivo
How it was run: (§2)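 Arthritis induced as for adjuvant model. Two days later rats fasted overnight, then dosed orally (10 ml/kg) or with vehicle; indomethacin 10 mg/kg po as positive control. Rats killed 4 h later, stomachs opened along greater curvature. Ulcer index taken as summed lesion length (mm) in gastric mucosa.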

Rattus norvegicus [3] = assay: Antiinflammatory activity against Freund's adjuvant-induced arthritis in Wistar rat assessed as reduction in joint size at 100 mg/kg, ip; format: functional, organism-based; parameters: dose 100 mg/kg; how it was run: as §1
Rattus norvegicus [4] = assay: Antiinflammatory activity against Freund's adjuvant-induced arthritis in Wistar rat assessed as reduction in paw width at 100 mg/kg, ip; format: functional, organism-based; parameters: dose 100 mg/kg; how it was run: as §1
Rattus norvegicus [5] = assay: Antiinflammatory activity against Freund's adjuvant-induced arthritis in Wistar rat assessed as reduction in joint size at 100 mg/kg, po; format: functional, organism-based; parameters: dose 100 mg/kg; how it was run: as §1
Rattus norvegicus [6] = assay: Antinociceptive activity in Wistar rat assessed as increase in latency time at 100 mg/kg, ip; format: functional, organism-based; parameters: dose 100 mg/kg
How it was run: (§3)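 Freund's adjuvant-arthritic rats given ip dosing (10 ml/kg) or vehicle once daily for 4 days. Hot-plate test the day after the last injection at 55 ± 0.5 °C, set for 15–18 s control latency. Latency to hind-paw licking or jump recorded, 60 s cut-off. Each rat tested twice, 30 min apart. Normal rats included as controls.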

Rattus norvegicus [7] = assay: Antiinflammatory activity against Freund's adjuvant-induced arthritis in Wistar rat assessed as reduction in paw width at 50 mg/kg, po; format: functional, organism-based; parameters: dose 50 mg/kg; how it was run: as §1
Rattus norvegicus [8] = assay: Antiinflammatory activity against Freund's adjuvant-induced arthritis in Wistar rat assessed as reduction in paw height at 100 mg/kg, po; format: functional, organism-based; parameters: dose 100 mg/kg; how it was run: as §1
Rattus norvegicus [9] = assay: Antiinflammatory activity against Freund's adjuvant-induced arthritis in Wistar rat assessed as reduction in paw height at 50 mg/kg, po; format: functional, organism-based; parameters: dose 50 mg/kg; how it was run: as §1
Rattus norvegicus [10] = assay: Antinociceptive activity in Wistar rat assessed as increase in latency time at 50 mg/kg, ip; format: functional, organism-based; parameters: dose 50 mg/kg; how it was run: as §3
Rattus norvegicus [11] = assay: Antiinflammatory activity in Wistar rat assessed as reduction of carrageenan-induced paw oedema; format: functional, organism-based
How it was run: (§4)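 Overnight-fasted rats dosed orally (10, 50, 100 mg/kg/10 ml) or with vehicle before carrageenan injection into the footpad. Equal volume of saline injected into left hindpaw. Rats killed 4 h later and hind paws cut and weighed. Oedema taken as right minus left paw weight; means ± SEM versus vehicle.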

Rattus norvegicus [12] = assay: Antiinflammatory activity against Freund's adjuvant-induced arthritis in Wistar rat assessed as reduction in joint width at 10 mg/kg, po; format: functional, organism-based; parameters: dose 10 mg/kg; how it was run: as §1
Rattus norvegicus [13] = assay: Antiinflammatory activity against Freund's adjuvant-induced arthritis in Wistar rat assessed as reduction in paw width at 100 mg/kg, po; format: functional, organism-based; parameters: dose 100 mg/kg; how it was run: as §1
Rattus norvegicus [14] = assay: Antiinflammatory activity against Freund's adjuvant-induced arthritis in Wistar rat assessed as reduction in paw width at 10 mg/kg, po; format: functional, organism-based; parameters: dose 10 mg/kg; how it was run: as §1
Rattus norvegicus [15] = assay: Antiinflammatory activity against Freund's adjuvant-induced arthritis in Wistar rat assessed as reduction in paw height at 100 mg/kg, ip; format: functional, organism-based; parameters: dose 100 mg/kg; how it was run: as §1
Rattus norvegicus [16] = assay: Antiinflammatory activity against Freund's adjuvant-induced arthritis in Wistar rat assessed as reduction in paw height at 10 mg/kg, po; format: functional, organism-based; parameters: dose 10 mg/kg; how it was run: as §1
Rattus norvegicus [17] = assay: Toxicity in arthritic Wistar rat assessed as gastric ulcerogenic response at 10 mg/kg, po; format: organism-based, Stomach; parameters: dose 10 mg/kg, route oral; conditions: in vivo; how it was run: as §2
Rattus norvegicus [18] = assay: Antiinflammatory activity against carrageenan-induced Wistar rat paw oedema at 100 mg/kg, po; format: functional, organism-based; parameters: dose 100 mg/kg; how it was run: as §4
Rattus norvegicus [19] = assay: Antiinflammatory activity against carrageenan-induced Wistar rat paw oedema at 10 mg/kg, po; format: functional, organism-based; parameters: dose 10 mg/kg; how it was run: as §4
Rattus norvegicus [20] = assay: Antiinflammatory activity against carrageenan-induced Wistar rat paw oedema at 50 mg/kg, po; format: functional, organism-based; parameters: dose 50 mg/kg; how it was run: as §4

FC(F)(F)c1ccc(-n2nc3c(c2-c2ccccc2)CCCC3)cc1
Activity (Rattus norvegicus [1]): inactive | Activity (Rattus norvegicus [2]): Non-toxic | Activity (Rattus norvegicus [3]): Active | Activity (Rattus norvegicus [4]): Active | Activity (Rattus norvegicus [5]): inactive | Activity (Rattus norvegicus [6]): Active | Activity (Rattus norvegicus [7]): inactive | Activity (Rattus norvegicus [8]): inactive | Activity (Rattus norvegicus [9]): inactive | Activity (Rattus norvegicus [10]): Active | Activity (Rattus norvegicus [11]): Dose-dependent effect | Activity (Rattus norvegicus [12]): inactive | Activity (Rattus norvegicus [13]): inactive | Activity (Rattus norvegicus [14]): inactive | Activity (Rattus norvegicus [15]): Active | Activity (Rattus norvegicus [16]): inactive

COc1ccc2c(c1)c(CC(=O)O)c(C)n2C(=O)c1ccc(Cl)cc1 [INDOMETHACIN]
Activity (Rattus norvegicus [17]): Toxic

FC(F)(F)c1ccnc(-n2nc3c(c2-c2ccccc2)CCCC3)n1
Activity (Rattus norvegicus [18]): inactive | Activity (Rattus norvegicus [2]): Non-toxic | Activity (Rattus norvegicus [3]): inactive | Activity (Rattus norvegicus [19]): inactive | Activity (Rattus norvegicus [4]): Active | Activity (Rattus norvegicus [5]): inactive | Activity (Rattus norvegicus [20]): inactive | Activity (Rattus norvegicus [8]): Active | Activity (Rattus norvegicus [13]): inactive | Activity (Rattus norvegicus [15]): Active
